In brackets after ≈: the same amount, converted by molar mass.
Experiments:
Assay type in all cases: functional
[1] = test system: Candida albicans; assay: Antifungal activity against Candida albicans ATCC 90028 after 48 hrs; settings: ATCC 90028, 48 h
Summary of the method: (§1)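 Broth microdilution after modified CLSI M27-A in SG minimal medium (yeast nitrogen base without amino acids, 2% glucose). Compounds dissolved in DMSO (1 mg/mL), diluted 10-fold in SG, then 30 final concentrations from 97.5 to 0.0025 µg/mL. About 5 × 10³ cells/well, in triplicate. Incubated at 30 °C for 48 h, OD 655 nm read as % of DMSO control; MIC50 by probit analysis of mean values.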

[2] = test system: Candida albicans; assay: Antifungal activity against Candida albicans PYCC 3436 after 48 hrs; settings: PYCC 3436, 48 h; summary of the method: as §1
[3] = test system: Pichia kudriavzevii; assay: Antifungal activity against Candida krusei PYCC 3341 after 48 hrs; settings: PYCC 3341, 48 h; summary of the method: as §1
[4] = test system: Candida parapsilosis; assay: Antifungal activity against Candida parapsilosis PYCC 2545 after 48 hrs; settings: Lodderomyces parapsilosis, PYCC 2545, 48 h; summary of the method: as §1
[5] = test system: Candida parapsilosis; assay: Antifungal activity against Candida parapsilosis ATCC 22019 after 48 hrs; settings: Lodderomyces parapsilosis, ATCC 22019, 48 h; summary of the method: as §1
[6] = test system: Nakaseomyces glabratus; assay: Antifungal activity against Candida glabrata PYCC 2418 after 48 hrs; settings: PYCC 2418, 48 h; summary of the method: as §1

Row | Structure (SMILES) | MIC50 [1] | MIC50 [2] | MIC50 [3] | MIC50 [4] | MIC50 [5] | MIC50 [6]
1 | CCOC1=C(Cl)C(=O)c2ccccc2C1=O | 202 µM (≈ 47.9 µg/mL) | 9.5 µM (≈ 2.25 µg/mL) | 3.9 µM (≈ 0.923 µg/mL) | 48.3 µM (≈ 11.4 µg/mL) | 40.4 µM (≈ 9.56 µg/mL) | 3.8 µM (≈ 0.899 µg/mL)
2 | COC1=C(Cl)C(=O)c2ccccc2C1=O | 73.9 µM (≈ 16.5 µg/mL) | 10.4 µM (≈ 2.32 µg/mL) | 4.6 µM (≈ 1.02 µg/mL) | 5.3 µM (≈ 1.18 µg/mL) | 4.7 µM (≈ 1.05 µg/mL) | 16.7 µM (≈ 3.72 µg/mL)
3 | CCOC(=O)CC1=C(Br)C(=O)c2ccccc2C1=O | 4.5 µM (≈ 1.45 µg/mL) | 0.9 µM (≈ 0.291 µg/mL) | – | 1.1 µM (≈ 0.355 µg/mL) | 3.2 µM (≈ 1.03 µg/mL) | 12 µM (≈ 3.88 µg/mL)
4 | C[C@@H]1[C@H](O)[C@@H](C)/C=C/C=C/C=C/C=C/C=C/C=C/C=C/[C@H](O[C@@H]2O[C@H](C)[C@@H](O)[C@H](N)[C@@H]2O)C[C@@H]2O[C@](O)(C[C@@H](O)C[C@@H](O)[C@H](O)CC[C@@H](O)C[C@@H](O)CC(=O)O[C@H]1C)C[C@H](O)[C@H]2C(=O)O [AMPHOTERICIN B] | 1.2 µM (≈ 1.11 µg/mL) | 0.5 µM (≈ 0.462 µg/mL) | 1 µM (≈ 0.924 µg/mL) | 0.5 µM (≈ 0.462 µg/mL) | 0.5 µM (≈ 0.462 µg/mL) | 0.4 µM (≈ 0.37 µg/mL)

Continued, values first:

Row | MIC50 [1] | MIC50 [2] | MIC50 [3] | MIC50 [4] | MIC50 [5] | MIC50 [6] | Structure (SMILES)
5 | 56.7 µM (≈ 19.2 µg/mL) | 2.5 µM (≈ 0.848 µg/mL) | 9.7 µM (≈ 3.29 µg/mL) | 1.6 µM (≈ 0.543 µg/mL) | 6.1 µM (≈ 2.07 µg/mL) | 1.5 µM (≈ 0.509 µg/mL) | O=C1c2ccccc2C(=O)c2c(S(=O)(=O)c3ccccc3)noc21
6 | 11.5 µM (≈ 3.12 µg/mL) | 1.8 µM (≈ 0.488 µg/mL) | 2.3 µM (≈ 0.624 µg/mL) | 0.6 µM (≈ 0.163 µg/mL) | 1.7 µM (≈ 0.461 µg/mL) | 0.6 µM (≈ 0.163 µg/mL) | CCOC(=O)c1noc2c1C(=O)c1ccccc1C2=O
7 | 71.2 µM (≈ 21.6 µg/mL) | 1.6 µM (≈ 0.485 µg/mL) | 21.2 µM (≈ 6.43 µg/mL) | 13.2 µM (≈ 4 µg/mL) | 3.3 µM (≈ 1 µg/mL) | 47.6 µM (≈ 14.4 µg/mL) | O=C(c1ccccc1)c1noc2c1C(=O)c1ccccc1C2=O
8 | 12.2 µM (≈ 3.14 µg/mL) | 0.7 µM (≈ 0.18 µg/mL) | 2.4 µM (≈ 0.617 µg/mL) | 1.3 µM (≈ 0.334 µg/mL) | 1.8 µM (≈ 0.463 µg/mL) | 2.6 µM (≈ 0.669 µg/mL) | COC(=O)c1noc2c1C(=O)c1ccccc1C2=O
